Published values of several laboratories.
Compare with care: the assays were run in different laboratories.
Effect on: enzyme activity
Mode: inhibitor
SRC: Proto-oncogene tyrosine-protein kinase Src (SRC, Homo sapiens, UniProt P12931)
SRC T341M: Proto-oncogene tyrosine-protein kinase Src (SRC, Homo sapiens, UniProt P12931, T341M)

With `Nc1nc(NC2CCCCC2)sc1C(=O)c1ccccc1` the remaining activity was 99% (SRC; 10 µM).
`Cc1ccc(NC(=O)c2ccc(C)c(C(F)(F)F)c2)cc1C#Cc1nn(C2CCC(O)CC2)c2ncnc(N)c12` (stereo not drawn) gave a remaining activity of 20% (SRC T341M; 10 µM).
`CC(C)(C)c1nc2c(s1)c1nc(N)ncc1c1ccc(NS(=O)(=O)c3c(F)cccc3F)c(F)c12` gave a remaining activity of 89% (SRC; radiometric; 1 µM).
`Cc1[nH]c(/C=C2\C(=O)Nc3ccc(F)cc32)c(C)c1C(=O)N[C@H]1CCN(C(=O)N(C)C)C1` has a remaining activity of 109% (SRC; 0.1 µM).
The remaining activity of `CCN(CC)c1ccc(C2=NNC(=O)CC2C)cc1[N+](=O)[O-]` (stereo not drawn) is reported as 94% (SRC; 10 µM).
`Nc1ncnc2occ(-c3ccc(NC(=O)Nc4cc(C(F)(F)F)ccc4F)cc3)c12` has a remaining activity of 0.2% (SRC; 20 µM).
With `CCCOc1ccc(OC)c(F)c1C(=O)c1ccc(C(=O)N[C@@H]2CNC[C@H]2NC(=O)c2ccc3[nH]ncc3c2)cc1` the remaining activity was 53% (SRC T341M; 10 µM).
With `Cn1c(=O)n(-c2ccc(C(C)(C)C#N)cc2)c2c3cc(-c4cnc5ccccc5c4)ccc3ncc21` the remaining activity was 121% (SRC; 10 µM).
`O=c1cc(-c2cccc3c2Sc2ccccc2S3)oc(N2CCOCC2)c1` has a remaining activity of 106% (SRC; 0.5 µM).
The remaining activity of `Cc1cnc(NC2CCOCC2)nc1-n1cnc(C(=O)NC(CN)c2cc(F)cc(Cl)c2)c1` (stereo not drawn) is reported as 103% (SRC T341M; radiometric; 1 µM).
For `Cc1sc(C(=O)NC2COC2)cc1-n1cc(NC(=O)Nc2c(F)cccc2Cl)cn1`, the remaining activity was 96.6% (SRC; 10 µM).
With `COc1cc(Nc2cnc(C#N)c(O[C@H](C)CN(C)C)n2)ncc1-c1cnn(C)c1` the remaining activity was 81% (SRC; radiometric; 1 µM).
